ChEMBL document CHEMBL6092204, “Synthesis of pyridyl pyrimidine hedgehog signaling pathway inhibitors and their antitumor activity in human pancreatic cancer” (Eur J Med Chem, 2024)
pIC50: −log10 of the molar value. The source made the active and inactive calls. The rule behind the calls is not given here.

How the values were obtained:
BXPC-3 [1] = assay: Inhibition of Hh signaling pathway in human BXPC-3 cells assessed as reduction in Gli1 level incubated for 48 hrs by Western blot analysis; format: cell-based; settings: dose 2.5-10 µM
Outline: (§1)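 Cells were treated in 6-well plates for 48 h, lysed by sonication in RIPA with PMSF, and quantified by BCA. 20-30 μg protein was run on 6-12% gradient SDS-PAGE and transferred to PVDF. Membranes were blocked 2 h at room temperature, probed with anti-Gli1 overnight at 4 °C and secondary 1.5 h at room temperature, then developed by ECL. Densitometry was normalised to β-actin; three separate experiments.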

BXPC-3 [2] = assay: Induction of apoptosis in human BXPC-3 cells assessed as late apoptotic cells at 2.5 uM incubated for 48 hrs by Annexin V-FITC/PI staining based flow cytometry (reference value: 6.72 %); format: functional
BXPC-3 [3] = assay: Induction of apoptosis in human BXPC-3 cells assessed as viable cells at 10 uM incubated for 48 hrs by Annexin V-FITC/PI staining based flow cytometry (reference value: 91.5 %); format: functional; settings: read-out: Activity
[4] = Toxicity in BALB/c nude mouse xenografted with human BxPC-3 cells assessed as tissue fibrosis in liver at 5 to 15 mg/kg, ip qd for 21 days by H and E staining based analysis; settings: in vivo, 504 h
PANC-1 [5] = assay: Antiproliferative activity against human PANC-1 cells assessed as inhibition of cell viability incubated for 48 hrs by MTT assay; format: functional, cell-based; settings: PANC-1, 48 h
Outline: (§2)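 Cells in log phase were seeded at 8,000-10,000/well and allowed to adhere overnight at 37 °C, 5% CO2. Compound from DMSO stock, diluted in medium, was applied for 48 h; controls got drug-free medium, blanks held medium only. MTT (5 mg/mL stock) 4 h, formazan dissolved in DMSO, A490 read. Viability was blank-corrected against untreated cells; IC50 came from a fitted curve; three separate experiments.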

PANC-1 [6] = assay: Induction of apoptosis in human PANC-1 cells assessed as necrotic cells at 10 uM incubated for 48 hrs by Annexin V-FITC/PI staining based flow cytometry (reference value: 2.24 %); format: functional
PANC-1 [7] = assay: Inhibition of Hh signaling pathway in human PANC-1 cells assessed as reduction in Gli1 level incubated for 48 hrs by Western blot analysis; format: cell-based; settings: dose 2.5-10 µM; outline: as §1
BXPC-3 [8] = assay: Induction of apoptosis in human BXPC-3 cells assessed as late apoptotic cells at 8 uM incubated for 48 hrs by Annexin V-FITC/PI staining based flow cytometry (reference value: 6.72 %); format: functional
PANC-1 [9] = assay: Induction of apoptosis in human PANC-1 cells assessed as viable cells at 2.5 uM incubated for 48 hrs by Annexin V-FITC/PI staining based flow cytometry (reference value: 93.2 %); format: functional; settings: read-out: Activity
BXPC-3 [10] = assay: Antiproliferative activity against human BXPC-3 cells assessed as inhibition of cell viability incubated for 48 hrs by MTT assay; format: functional, cell-based; settings: BXPC-3, 48 h; outline: as §2
BXPC-3 [11] = assay: Induction of apoptosis in human BXPC-3 cells assessed as viable cells at 8 uM incubated for 48 hrs by Annexin V-FITC/PI staining based flow cytometry (reference value: 91.5 %); format: functional; settings: read-out: Activity
[12] = Toxicity in BALB/c nude mouse xenografted with human BxPC-3 cells assessed as necrosis in lung at 5 to 15 mg/kg, ip qd for 21 days by H and E staining based analysis; settings: in vivo, 504 h
BXPC-3 [13] = assay: Induction of apoptosis in human BXPC-3 cells assessed as late apoptotic cells at 10 uM incubated for 48 hrs by Annexin V-FITC/PI staining based flow cytometry (reference value: 6.72 %); format: functional
[14] = Toxicity in BALB/c nude mouse xenografted with human BxPC-3 cells assessed as necrosis in spleen at 5 to 15 mg/kg, ip qd for 21 days by H and E staining based analysis; settings: in vivo, 504 h
BXPC-3 [15] = assay: Inhibition of Hh signaling pathway in human BXPC-3 cells assessed as reduction in Gli1 mRNA level incubated for 48 hrs by qRT-PCR analysis; format: cell-based; settings: dose 2.5-10 µM
Outline: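 Total RNA was extracted by column kit after 48 h treatment and checked spectrophotometrically. Gli1 and Ptch1 transcripts were quantified by real-time RT-qPCR with GAPDH as internal control. Results are fold change relative to the untreated group; three separate experiments.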

[16] = Toxicity in BALB/c nude mouse xenografted with human BxPC-3 cells assessed as necrosis in heart at 5 to 15 mg/kg, ip qd for 21 days by H and E staining based analysis; settings: in vivo, 504 h
PANC-1 [17] = assay: Induction of apoptosis in human PANC-1 cells assessed as early apoptotic cells at 10 uM incubated for 48 hrs by Annexin V-FITC/PI staining based flow cytometry (reference value: 1.88 %); format: functional
[18] = Toxicity in BALB/c nude mouse xenografted with human BxPC-3 cells assessed as tissue fibrosis in lung at 5 to 15 mg/kg, ip qd for 21 days by H and E staining based analysis; settings: in vivo, 504 h
[19] = Toxicity in BALB/c nude mouse xenografted with human BxPC-3 cells assessed as tissue fibrosis in heart at 5 to 15 mg/kg, ip qd for 21 days by H and E staining based analysis; settings: in vivo, 504 h
BXPC-3 [20] = assay: Induction of cell cycle arrest in human BXPC-3 cells assessed as accumulation at S phase at 2.5 uM incubated for 48 hrs by PI/RNase staining based flow cytometry (reference value: 8.18 %); format: functional
PANC-1 [21] = assay: Induction of cell cycle arrest in human PANC-1 cells assessed as accumulation at G1 phase at 10 uM incubated for 48 hrs by PI/RNase staining based flow cytometry (reference value: 82.0 %); format: functional
BxPC-3 [22] = assay: Antitumor activity aginst human BxPC-3 cells xenografted in BALB/c nude mouse assessed as tumor growth inhibition at 5 to 15 mg/kg, ip qd for 21 days; settings: dose 5-15 mg/kg, time 21.0 day
BXPC-3 [23] = assay: Induction of apoptosis in human BXPC-3 cells assessed as early apoptotic cells at 10 uM incubated for 48 hrs by Annexin V-FITC/PI staining based flow cytometry (reference value: 1.11 %); format: functional
[24] = Toxicity in BALB/c nude mouse xenografted with human BxPC-3 cells assessed as inflammatory infiltration in kidneys at 5 to 15 mg/kg, ip qd for 21 days by H and E staining based analysis; settings: in vivo, 504 h
BxPC-3 [25] = assay: Antitumor activity aginst human BxPC-3 cells xenografted in BALB/c nude mouse assessed as decrease in tumor volume at 10 mg/kg, ip qd for 21 days relative to control; design: scale not given: the % may be the effect or the level left; settings: time 21 day
PANC-1 [26] = assay: Induction of cell cycle arrest in human PANC-1 cells assessed as accumulation at G2 phase at 5 uM incubated for 48 hrs by PI/RNase staining based flow cytometry (reference value: 5.83 %); format: functional
PANC-1 [27] = assay: Induction of apoptosis in human PANC-1 cells assessed as necrotic cells at 5 uM incubated for 48 hrs by Annexin V-FITC/PI staining based flow cytometry (reference value: 2.24 %); format: functional

CN(C)Cc1ccc(NC(=O)c2ccc(Nc3nccc(-c4cccnc4)n3)cc2)cc1
inhibition (BXPC-3 [1]): Dose-dependent-effect | Activity (BXPC-3 [2]): 8.06% | viability at 10 µM (BXPC-3 [3]): 71.8% | Activity [4]: Non-toxic | pIC50 (PANC-1 [5]): 5.38 | Activity (PANC-1 [6]): 2.56% | inhibition (PANC-1 [7]): Dose-dependent-effect | Activity (BXPC-3 [8]): 12.3% | viability at 2.5 µM (PANC-1 [9]): 90.7% | pIC50 (BXPC-3 [10]): 5.45 | viability at 8 µM (BXPC-3 [11]): 82.5% | Activity [12]: Non-toxic | Activity (BXPC-3 [13]): 24% | Activity [14]: Non-toxic | inhibition (BXPC-3 [15]): Dose-dependent-effect | Activity [16]: Non-toxic | Activity (PANC-1 [17]): 4.09% | Activity [18]: Non-toxic | Activity [19]: Non-toxic | Activity (BXPC-3 [20]): 11.1% | Activity (PANC-1 [21]): 72.7% | inhibition (BxPC-3 [22]): Active | Activity (BXPC-3 [23]): 1.86% | Activity [24]: Non-toxic | Activity (BxPC-3 [25]): 80% | Activity (PANC-1 [26]): 8.15% | Activity (PANC-1 [27]): 2.39%
